Data: ChEMBL document CHEMBL3044755, “5-Methyl-1,2,3-thiadiazoles synthesized via ugi reaction and their fungicidal and antiviral activities” (J Agric Food Chem, 2010)

How the values were obtained:
Type in all cases: functional
Cercospora beticola = experiment: Fungicidal activity against Cercospora beticola at 50 ug/ml by growth inhibition method; conditions: read-out: GI
Summary of the method: (§1)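 Mycelial growth inhibition on potato dextrose agar. The panel covered Alternaria solani, Botrytis cinerea, Cercospora arachidicola, C. beticola, Colletotrichum lagenarium, Fusarium oxysporum, Gibberella zeae, Puccinia triticina, Phytophthora infestans, Physalospora piricola, Pellicularia sasakii and Rhizoctonia solani.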

Alternaria solani = experiment: Fungicidal activity against Alternaria solani at 50 ug/ml by growth inhibition method; conditions: read-out: GI; summary of the method: as §1
Tobacco mosaic virus [1] = experiment: In vitro antiviral activity against Tobacco mosaic virus (TMV) infected tobacco leaves at 100 ug/ml
[2] = tested on: Botryosphaeria berengeriana; experiment: Fungicidal activity against Botryosphaeria berengeriana at 50 ug/ml by growth inhibition method; conditions: read-out: GI; summary of the method: as §1
Phytophthora infestans = experiment: Fungicidal activity against Phytophthora infestans at 50 ug/ml by growth inhibition method; conditions: read-out: GI; summary of the method: as §1
Puccinia triticina = experiment: Fungicidal activity against Puccinia triticina at 50 ug/ml by growth inhibition method; conditions: read-out: GI; summary of the method: as §1
Rhizoctonia solani = experiment: Fungicidal activity against Rhizoctonia solani at 50 ug/ml by growth inhibition method; conditions: read-out: GI; summary of the method: as §1
Tobacco mosaic virus [3] = experiment: In vitro antiviral activity against Tobacco mosaic virus (TMV) infected tobacco leaves at 500 ug/ml
Colletotrichum lagenaria = experiment: Fungicidal activity against Colletotrichum lagenaria at 50 ug/ml by growth inhibition method; conditions: read-out: GI; summary of the method: as §1
Fusarium graminearum = experiment: Fungicidal activity against Fusarium graminearum at 50 ug/ml by growth inhibition method; conditions: read-out: GI; summary of the method: as §1
Mycosphaerella arachidis = experiment: Fungicidal activity against Mycosphaerella arachidis at 50 ug/ml by growth inhibition method; conditions: read-out: GI; summary of the method: as §1
Thanatephorus cucumeris = experiment: Fungicidal activity against Thanatephorus cucumeris at 50 ug/ml by growth inhibition method; conditions: read-out: GI; summary of the method: as §1

Compound | inhibition of growth at 50 µg/mL (Cercospora beticola) [%] | inhibition of growth at 50 µg/mL (Alternaria solani) [%] | inhibition at 100 µg/mL (Tobacco mosaic virus [1]) [%] | inhibition of growth at 50 µg/mL [2] [%] | inhibition of growth at 50 µg/mL (Phytophthora infestans) [%] | inhibition of growth at 50 µg/mL (Puccinia triticina) [%] | inhibition of growth at 50 µg/mL (Rhizoctonia solani) [%] | inhibition at 500 µg/mL (Tobacco mosaic virus [3]) [%] | inhibition of growth at 50 µg/mL (Colletotrichum lagenaria) [%] | inhibition of growth at 50 µg/mL (Fusarium graminearum) [%] | inhibition of growth at 50 µg/mL (Mycosphaerella arachidis) [%] | inhibition of growth at 50 µg/mL (Thanatephorus cucumeris) [%]
Cc1ccc(N(C(=O)c2nnsc2C)C(C(=O)NC2CCCCC2)c2ccc(O)cc2)cc1F (stereo not drawn) | 25 | 13 | 9 | 0 | 25 | 0 | 22 | 34 | 36 | 14 | 45 | 0
Cc1cccc(C(C(=O)NC(C)C)N(C(=O)c2nnsc2C)c2ccc(C)c(F)c2)c1 (stereo not drawn) | 25 | 0 | 14 | 0 | 13 | 0 | 0 | 35 | 0 | 0 | 9 | 0
Cc1ccc(N(C(=O)c2nnsc2C)C(C(=O)NC(C)C)c2ccccc2C)cc1F (stereo not drawn) | 0 | 56 | 36 | 0 | 31 | 0 | 22 | 55 | 50 | 27 | 36 | 0
Cc1ccc(N(C(=O)c2nnsc2C)C(C(=O)NC(C)C)c2cccc(O)c2)cc1F (stereo not drawn) | 11 | 0 | 4 | 0 | 38 | 0 | 2 | 20 | 14 | 0 | 0 | 0
Cc1ccc(N(C(=O)c2nnsc2C)C(C(=O)NC(C)C)c2ccccc2O)cc1F (stereo not drawn) | 0 | 0 | 27 | 19 | 0 | 0 | 26 | 56 | 50 | 50 | 0 | 41
Cc1ccc(N(C(=O)c2nnsc2C)C(C(=O)NC2CCCCC2)c2ccccc2)cc1F (stereo not drawn) | 0 | 25 | 51 | 69 | 38 | 0 | 0 | 71 | 0 | 27 | 18 | 65
Cc1ccc(N(C(=O)c2nnsc2C)C(C(=O)NC2CCCCC2)c2ccc([N+](=O)[O-])cc2)cc1F (stereo not drawn) | 25 | 0 | 8 | 0 | 50 | 0 | 2 | 70 | 14 | 0 | 45 | 0
Cc1ccc(N(C(=O)c2nnsc2C)C(C(=O)NC2CCCCC2)c2cccc([N+](=O)[O-])c2)cc1F (stereo not drawn) | 25 | 0 | 9 | 0 | 44 | 0 | 4 | 57 | 0 | 0 | 0 | 0
Cc1ccc(N(C(=O)c2nnsc2C)C(C(=O)NC2CCCCC2)c2ccccc2[N+](=O)[O-])cc1F (stereo not drawn) | 25 | 0 | 5 | 12 | 50 | 0 | 9 | 11 | 0 | 0 | 27 | 0
